Measured values published in ChEMBL document CHEMBL4689842, “EUbOPEN Chemogenomics Library wave 1” (2021).

System: U2OS
Experiment: Multiplex assay against U2OS
Assay type: toxicity, cell-based
Conditions: human
Outline: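 At seeding, live cells were stained with Hoechst33342, BioTracker Green Microtubule Cytoskeleton Dye, MitoTracker Red and Annexin V Alexa Fluor 680. After compound addition they were imaged on a CQ1 microscope at 37°C and 5% CO2, and CellPathfinder machine-learning gating sorted them into Hoechst high-intensity objects or normal cells, with normal cells further split into healthy, pyknosed or fragmented nuclei and pyknosed cells into mitotic or apoptotic. Tubulin, mitochondrial-mass and membrane-permeability phenotypes are given as per cents of cells with healthy nuclei.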

[1] = 12 h, 1 µM, compound concentration 1 uM, replicate 1
[2] = 12 h, 1 µM, compound concentration 1 uM, replicate 2
[3] = 12 h, 10 µM, compound concentration 10 uM, replicate 1
[4] = 12 h, 10 µM, compound concentration 10 uM, replicate 2
[5] = 24 h, 1 µM, compound concentration 1 uM, replicate 1
[6] = 24 h, 1 µM, compound concentration 1 uM, replicate 2
[7] = 24 h, 10 µM, compound concentration 10 uM, replicate 1
[8] = 24 h, 10 µM, compound concentration 10 uM, replicate 2
[9] = 48 h, 1 µM, compound concentration 1 uM, replicate 1
[10] = 48 h, 1 µM, compound concentration 1 uM, replicate 2
[11] = 48 h, 10 µM, compound concentration 10 uM, replicate 1
[12] = 48 h, 10 µM, compound concentration 10 uM, replicate 2

With CCCn1c(=O)c2[nH]c(C34CC5CC(CC3C5)C4)nc2n(CCC)c1=O [ROLOFYLLINE] the “Population Apoptotic (%)” value [1] was 50%, the “Population Fragmented Nuclei (%)” value [1] was 14% and the “Population Healthy Nuclei (%)” value [1] was 77%. For the same compound, the “Population Hoechst High Intensity Objects (%)” value [1] was 7%, the “Population Membrane Permeable-Phenotype (%)” value [1] was 9% and the “Population Mitochondria Different-Phenotype (%)” value [1] was 8%. The “Population Mitotic Cells (%)” value [1] was 50%, the “Population Normal (%)” value [1] was 92% and the “Population Pyknosed Nuclei (%)” value [1] was 8%. For the same compound, the “Population Tubulin-Different-Phenotype (%)” value [1] was 18%, the “Total Cell Count” value [1] was 123 and the “Population Apoptotic (%)” value [2] was 71%. For the same compound, the “Population Fragmented Nuclei (%)” value [2] was 4%, the “Population Healthy Nuclei (%)” value [2] was 88% and the “Population Hoechst High Intensity Objects (%)” value [2] was 3%. For the same compound, the “Population Membrane Permeable-Phenotype (%)” value [2] was 12%, the “Population Mitochondria Different-Phenotype (%)” value [2] was 15% and the “Population Mitotic Cells (%)” value [2] was 28%. The “Population Normal (%)” value [2] was 96%, the “Population Pyknosed Nuclei (%)” value [2] was 7% and the “Population Tubulin-Different-Phenotype (%)” value [2] was 20%. The “Total Cell Count” value [2] was 81, the “Population Apoptotic (%)” value [3] was 58% and the “Population Fragmented Nuclei (%)” value [3] was 7%. The “Population Healthy Nuclei (%)” value [3] was 76%, the “Population Hoechst High Intensity Objects (%)” value [3] was 13% and the “Population Membrane Permeable-Phenotype (%)” value [3] was 32%. For the same compound, the “Population Mitochondria Different-Phenotype (%)” value [3] was 80%, the “Population Mitotic Cells (%)” value [3] was 41% and the “Population Normal (%)” value [3] was 86%. The “Population Pyknosed Nuclei (%)” value [3] was 17%, the “Population Tubulin-Different-Phenotype (%)” value [3] was 97% and the “Population Apoptotic (%)” value [4] was 55%. The “Population Fragmented Nuclei (%)” value [4] was 13%, the “Population Healthy Nuclei (%)” value [4] was 74% and the “Population Hoechst High Intensity Objects (%)” value [4] was 3%. For the same compound, the “Population Membrane Permeable-Phenotype (%)” value [4] was 46%, the “Population Mitochondria Different-Phenotype (%)” value [4] was 73% and the “Population Mitotic Cells (%)” value [4] was 44%. The “Population Normal (%)” value [4] was 96%, the “Population Pyknosed Nuclei (%)” value [4] was 12% and the “Population Tubulin-Different-Phenotype (%)” value [4] was 100%. For the same compound, the “Total Cell Count” value [4] was 99, the “Population Apoptotic (%)” value [5] was 50% and the “Population Fragmented Nuclei (%)” value [5] was 9%. For the same compound, the “Population Healthy Nuclei (%)” value [5] was 74%, the “Population Hoechst High Intensity Objects (%)” value [5] was 2% and the “Population Membrane Permeable-Phenotype (%)” value [5] was 5%. The “Population Mitochondria Different-Phenotype (%)” value [5] was 5%, the “Population Mitotic Cells (%)” value [5] was 50% and the “Population Normal (%)” value [5] was 97%. The “Population Pyknosed Nuclei (%)” value [5] was 15%, the “Population Tubulin-Different-Phenotype (%)” value [5] was 10% and the “Total Cell Count” value [5] was 136. For the same compound, the “Population Apoptotic (%)” value [6] was 40%, the “Population Fragmented Nuclei (%)” value [6] was 7% and the “Population Healthy Nuclei (%)” value [6] was 88%. The “Population Hoechst High Intensity Objects (%)” value [6] was 5%, the “Population Membrane Permeable-Phenotype (%)” value [6] was 6% and the “Population Mitochondria Different-Phenotype (%)” value [6] was 11%. The “Population Mitotic Cells (%)” value [6] was 60%, the “Population Normal (%)” value [6] was 94% and the “Population Pyknosed Nuclei (%)” value [6] was 4%. The “Population Tubulin-Different-Phenotype (%)” value [6] was 15%, the “Total Cell Count” value [6] was 83 and the “Population Apoptotic (%)” value [7] was 60%. The “Population Fragmented Nuclei (%)” value [7] was 13%, the “Population Healthy Nuclei (%)” value [7] was 60% and the “Population Hoechst High Intensity Objects (%)” value [7] was 10%. For the same compound, the “Population Membrane Permeable-Phenotype (%)” value [7] was 38%, the “Population Mitochondria Different-Phenotype (%)” value [7] was 84% and the “Population Mitotic Cells (%)” value [7] was 39%. The “Population Normal (%)” value [7] was 89%, the “Population Pyknosed Nuclei (%)” value [7] was 26% and the “Population Tubulin-Different-Phenotype (%)” value [7] was 98%. For the same compound, the “Total Cell Count” value [7] was 105, the “Population Apoptotic (%)” value [8] was 56% and the “Population Fragmented Nuclei (%)” value [8] was 9%. The “Population Healthy Nuclei (%)” value [8] was 58%, the “Population Hoechst High Intensity Objects (%)” value [8] was 5% and the “Population Membrane Permeable-Phenotype (%)” value [8] was 41%. The “Population Mitochondria Different-Phenotype (%)” value [8] was 81%, the “Population Mitotic Cells (%)” value [8] was 43% and the “Population Normal (%)” value [8] was 94%. For the same compound, the “Population Pyknosed Nuclei (%)” value [8] was 31%, the “Population Tubulin-Different-Phenotype (%)” value [8] was 100% and the “Total Cell Count” value [8] was 120. The “Population Apoptotic (%)” value [9] was 72%, the “Population Fragmented Nuclei (%)” value [9] was 9% and the “Population Healthy Nuclei (%)” value [9] was 78%. The “Population Hoechst High Intensity Objects (%)” value [9] was 4%, the “Population Membrane Permeable-Phenotype (%)” value [9] was 2% and the “Population Mitochondria Different-Phenotype (%)” value [9] was 10%. For the same compound, the “Population Mitotic Cells (%)” value [9] was 27%, the “Population Normal (%)” value [9] was 95% and the “Population Pyknosed Nuclei (%)” value [9] was 12%. For the same compound, the “Population Tubulin-Different-Phenotype (%)” value [9] was 10%, the “Total Cell Count” value [9] was 168 and the “Population Apoptotic (%)” value [10] was 43%. The “Population Fragmented Nuclei (%)” value [10] was 5%, the “Population Healthy Nuclei (%)” value [10] was 84% and the “Population Hoechst High Intensity Objects (%)” value [10] was 2%. The “Population Membrane Permeable-Phenotype (%)” value [10] was 8%, the “Population Mitochondria Different-Phenotype (%)” value [10] was 21% and the “Population Mitotic Cells (%)” value [10] was 56%. For the same compound, the “Population Normal (%)” value [10] was 97%, the “Population Pyknosed Nuclei (%)” value [10] was 9% and the “Population Tubulin-Different-Phenotype (%)” value [10] was 17%. The “Total Cell Count” value [10] was 103, the “Population Apoptotic (%)” value [11] was 69% and the “Population Fragmented Nuclei (%)” value [11] was 18%. For the same compound, the “Population Healthy Nuclei (%)” value [11] was 43%, the “Population Hoechst High Intensity Objects (%)” value [11] was 12% and the “Population Membrane Permeable-Phenotype (%)” value [11] was 35%. The “Population Mitochondria Different-Phenotype (%)” value [11] was 60%, the “Population Mitotic Cells (%)” value [11] was 30% and the “Population Normal (%)” value [11] was 87%. For the same compound, the “Population Pyknosed Nuclei (%)” value [11] was 37%, the “Population Tubulin-Different-Phenotype (%)” value [11] was 96% and the “Total Cell Count” value [11] was 157. For the same compound, the “Population Apoptotic (%)” value [12] was 66%, the “Population Fragmented Nuclei (%)” value [12] was 19% and the “Population Healthy Nuclei (%)” value [12] was 39%. For the same compound, the “Population Hoechst High Intensity Objects (%)” value [12] was 4%, the “Population Membrane Permeable-Phenotype (%)” value [12] was 81% and the “Population Mitochondria Different-Phenotype (%)” value [12] was 68%. The “Population Mitotic Cells (%)” value [12] was 33%, the “Population Normal (%)” value [12] was 95% and the “Population Pyknosed Nuclei (%)” value [12] was 40%. For the same compound, the “Population Tubulin-Different-Phenotype (%)” value [12] was 100% and the “Total Cell Count” value [12] was 168.
